Experimental data taken from ChEMBL document CHEMBL1151323, “Use of on-flow LC/1H NMR for the study of an antioxidant fraction from Orophea enneandra and isolation of a polyacetylene, lignans, and a tocopherol derivative” (J Nat Prod, 1998).
The source made the active and inactive calls. The rule behind the calls is not given here.

How the values were obtained:
[1] = Antioxidant activity against beta-carotene assessed as inhibition of bleaching at 10 ug; type: functional
In short: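 Silica gel 60 F254 TLC plates developed in petroleum ether–EtOAc (1:2), then dried and sprayed with 0.05% β-carotene in CHCl3. Plates were kept under UV 254 nm until the background discolored. Inhibition of bleaching was read on the plate.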

[2] = DPPH radical scavenging activity at 10 ug by TLC autographic assay; type: functional
In short: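 TLC autography on silica gel 60 F254 plates developed in petroleum ether–EtOAc (1:2), dried, then sprayed with 0.2% DPPH in MeOH. Plates were read 30 min after spraying; active zones show as yellow spots on a purple background.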

[3] = system: Cladosporium cucumerinum; experiment: Antifungal activity against Cladosporium cucumerinum at 20 ug; type: functional, organism-based
[4] = system: Cladosporium cucumerinum; experiment: Antifungal activity against Cladosporium cucumerinum at 40 ug; type: functional, organism-based
[5] = DPPH radical scavenging activity at 10 ug by TLC autographic assay
[6] = system: Cladosporium cucumerinum; experiment: Antifungal activity against Cladosporium cucumerinum at 10 ug; type: functional, organism-based

SMILES	Activity [1]	Activity [2]	Activity [3]	Activity [4]	Activity [5]	Activity [6]
COc1cc([C@@H]2OC[C@@H]3[C@H]2CO[C@@H]3c2ccc(OC)c(OC)c2)ccc1O	Active	Active	Active	–	–	–
C/C(=C/CC/C(C)=C/CCC1(C)CCc2cc(O)cc(C)c2O1)C(=O)O (centres undefined)	Active	Active	–	Active	Active	–
Clc1ccc(COC(Cn2ccnc2)c2ccc(Cl)cc2Cl)c(Cl)c1 (centres undefined)	–	–	–	–	–	Active
COc1ccc([C@@H]2OC[C@@H]3[C@H]2CO[C@H]3c2ccc(OC)c(OC)c2)cc1OC	Active	Active	Active	–	–	–
COc1ccc([C@H]2OC[C@@H]3[C@H]2CO[C@H]3c2ccc(OC)c(OC)c2)cc1OC	Active	Active	Active	–	–	–
